We go through ten molecules from paper PMC3240942 (Molecular cell, 2011).

One may read the Km as the concentration of substrate that gives half-maximal velocity.

Where no end group is shown, it is not given here.

In series [1] the target is T1, Sirt1 (Mus musculus, UniProt Q923E4).
T1 sequence (Q923E4 1-737): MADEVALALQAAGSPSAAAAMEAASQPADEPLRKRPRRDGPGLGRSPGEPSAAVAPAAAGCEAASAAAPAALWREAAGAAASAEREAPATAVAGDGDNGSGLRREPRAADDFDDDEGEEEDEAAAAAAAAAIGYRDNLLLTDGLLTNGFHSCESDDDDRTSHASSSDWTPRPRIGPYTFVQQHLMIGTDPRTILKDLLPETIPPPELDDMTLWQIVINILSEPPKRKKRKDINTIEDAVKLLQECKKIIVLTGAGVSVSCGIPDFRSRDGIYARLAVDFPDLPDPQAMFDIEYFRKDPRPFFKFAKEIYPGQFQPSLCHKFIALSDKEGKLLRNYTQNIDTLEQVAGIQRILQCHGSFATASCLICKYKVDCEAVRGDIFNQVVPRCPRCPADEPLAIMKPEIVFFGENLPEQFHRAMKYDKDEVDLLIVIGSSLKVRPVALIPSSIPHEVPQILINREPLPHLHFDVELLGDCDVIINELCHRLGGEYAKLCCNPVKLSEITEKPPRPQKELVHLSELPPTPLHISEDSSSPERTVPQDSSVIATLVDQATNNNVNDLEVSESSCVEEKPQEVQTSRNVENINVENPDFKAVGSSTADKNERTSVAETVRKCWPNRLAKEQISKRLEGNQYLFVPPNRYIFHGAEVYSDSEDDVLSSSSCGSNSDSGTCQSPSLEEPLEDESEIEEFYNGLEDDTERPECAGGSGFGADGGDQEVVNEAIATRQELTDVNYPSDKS
The series can be described thus: Lineweaver-Burk kinetics of Sirt1. The series is classed as biochemical. Particulars: Sirt1 substrate/cofactor, under our reaction conditions. Put shortly: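 His-Sirt1 (2 μg) was pre-incubated 5 min at room temperature in HEPES pH 7.0 buffer with mutant ESA peptide at 0, 60, 120 or 240 μM. Ac-K16 H4 fluorogenic dipeptide was varied at 500 μM NAD+, or NAD+ was varied at 100 μM substrate. Reactions ran 25 min at 37 °C and were stopped with nicotinamide developer; ex 355/em 460 nm, no-NAD+ blank subtracted. Triplicates. Kis/Kii came from a double-reciprocal noncompetitive model fit, Km from the same analysis, kcat from a Michaelis–Menten fit.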

For series [2], the target named is T1, Sirt1. Particulars: 2007, cited from earlier work; for reported Sirt1 activation: ref Howitz et al., 2003, Milne et al.
The subject of series [3] is Ac-H4 peptide. Put plainly: Pull-down with streptavidin-immobilized Ac-H4 peptide. The series is classed as binding. Put shortly:
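Biotinylated peptide (mutant ESA or acetyl-H4) was bound to streptavidin agarose for 1 h at room temperature, washed, and held in PBS/1% Triton X-100. Beads (30 μl) took 2 μg GST-fused or His-tagged protein for 2 h at room temperature. Beads were washed with PBS/1% Triton/200 mM NaCl and eluted in β-ME SDS buffer at 95 °C for 10 min. Blots ran on 4–12% SDS-PAGE; biotin-only beads were the control.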

Series [4] concerns Flag-p65 (NF-κB). The series can be described thus: Co-immunoprecipitation of Sirt1 with Flag-p65 in Hela cells. The series is classed as cell-based. Particulars: V5-tagged Sirt1. Put shortly:
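Transient co-transfection of HeLa cells with Flag-NF-κB p65 plus V5-tagged full-length or ΔESA Sirt1. p65 was pulled down with anti-Flag, and bound Sirt1 was detected by anti-V5 immunoblot alongside input levels.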

Series [5] concerns Lys 382 acetylated-p53 (Ac-p53). Put plainly: Deacetylation of Lys 382 acetylated-p53 by recombinant WT/mutant Sirt1. The series is classed as biochemical, mouse Sirt1. To be noted: recombinant Sirt1 2 μg, acetylated GST-p53 0.2 μg, 0.5 mM NAD+, pH 7.0, 37 °C; immunoblot. The essentials:
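Recombinant His-tagged WT or C-terminally truncated/point-mutant mouse Sirt1 (2 μg) incubated with acetylated GST-p53 (0.2 μg) and 0.5 mM NAD+ in 50 mM HEPES pH 7.0, 1 mM DTT, 10 mM MgCl2, 200 mM NaCl plus protease/phosphatase inhibitors. Reactions ran at 37 °C for indicated times and were stopped with SDS sample buffer. Read-out: immunoblot with acetyl-K382 p53 antibody; loading checked by Coomassie, Ponceau S or Western blot.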
In general terms: In western blotting, separated proteins are transferred to a membrane and probed.

Series [6] relates to GST-Ac-p53. Put plainly: Pull-down of Sirt1 / core fragments with GST-Ac-p53. The series is classed as binding. To be noted: in vitro pull-down. The essentials: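 In vitro pull-downs with GST-Ac-p53 or GST alone as negative control. Recombinant Flag-tagged full-length or ΔESA (a.a. 631-655 deleted) Sirt1 pulled down with anti-Flag, bound GST-Ac-p53 detected by GST immunoblot, and Sirt1 shown by Coomassie. Alternatively, core (a.a. 184-510) or Core-ESA with GST-Ac-p53 (2 μg each) in GST pull-down, bound core detected by Sirt1 immunoblot.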

For series [7], the target named is T2, Sirt1 deacetylase core (Core, a.a. 184-510) (mouse, UniProt Q923E4 184-510).
T2 sequence (looked up): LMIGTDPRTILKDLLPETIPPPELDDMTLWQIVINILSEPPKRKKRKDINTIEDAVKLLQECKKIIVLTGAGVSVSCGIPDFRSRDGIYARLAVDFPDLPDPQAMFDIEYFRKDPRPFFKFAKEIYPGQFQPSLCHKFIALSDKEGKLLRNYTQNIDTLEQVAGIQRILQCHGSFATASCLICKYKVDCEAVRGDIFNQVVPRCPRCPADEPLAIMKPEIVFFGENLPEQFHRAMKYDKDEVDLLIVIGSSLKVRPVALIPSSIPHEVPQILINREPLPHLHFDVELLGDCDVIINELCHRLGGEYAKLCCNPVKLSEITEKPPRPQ
The series can be described thus: pull-down.

In series [8] the target is T3, Sirt1 fragment F1b (the Sirtuin domain, a.a. 236-490) (mouse, UniProt Q923E4 236-490).
T3 sequence (looked up): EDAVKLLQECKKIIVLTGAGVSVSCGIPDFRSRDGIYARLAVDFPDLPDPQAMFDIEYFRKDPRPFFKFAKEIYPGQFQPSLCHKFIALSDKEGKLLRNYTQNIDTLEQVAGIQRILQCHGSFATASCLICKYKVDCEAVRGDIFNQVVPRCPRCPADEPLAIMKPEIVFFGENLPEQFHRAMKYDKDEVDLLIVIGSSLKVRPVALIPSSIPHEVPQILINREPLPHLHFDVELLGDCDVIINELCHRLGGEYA
The series can be described thus: pull-down.

As for `NC(=O)c1ccc[n+]([C@@H]2O[C@H](COP(=O)([O-])OP(=O)(O)OC[C@H]3O[C@@H](n4cnc5c(N)ncnc54)[C@H](O)[C@@H]3O)[C@@H](O)[C@H]2O)c1` [NAD^+, reference compound], the Km in series [1] was determined as 203 µM.

On to `O=C(Nc1ccccc1-c1cn2c(CN3CCNCC3)csc2n1)c1cnc2ccccc2n1` [SRT1720, reference compound], for which, in series [2], the “reported Sirt1 activation” value is “reported to activate Sirt1”.

For `Oc1ccc(/C=C/c2cc(O)cc(O)c2)cc1` [resveratrol, reference compound], in series [2], the “reported Sirt1 activation” value was “reported to activate Sirt1”. For “GST-ESA: ESA fused to GST (QYLFVPPNRYIFHGAEVYSDSEDDV; also: fused to GST, end not given here)”, the “binding to Ac-H4 peptide” value in series [3] is “not to either GST-ESA or GST alone”.

B1: WT Sirt1: wild-type full-length Sirt1 (protein)
chain: MADEVALALQAAGSPSAAAAMEAASQPADEPLRKRPRRDGPGLGRSPGEPSAAVAPAAAGCEAASAAAPAALWREAAGAAASAEREAPATAVAGDGDNGSGLRREPRAADDFDDDEGEEEDEAAAAAAAAAIGYRDNLLLTDGLLTNGFHSCESDDDDRTSHASSSDWTPRPRIGPYTFVQQHLMIGTDPRTILKDLLPETIPPPELDDMTLWQIVINILSEPPKRKKRKDINTIEDAVKLLQECKKIIVLTGAGVSVSCGIPDFRSRDGIYARLAVDFPDLPDPQAMFDIEYFRKDPRPFFKFAKEIYPGQFQPSLCHKFIALSDKEGKLLRNYTQNIDTLEQVAGIQRILQCHGSFATASCLICKYKVDCEAVRGDIFNQVVPRCPRCPADEPLAIMKPEIVFFGENLPEQFHRAMKYDKDEVDLLIVIGSSLKVRPVALIPSSIPHEVPQILINREPLPHLHFDVELLGDCDVIINELCHRLGGEYAKLCCNPVKLSEITEKPPRPQKELVHLSELPPTPLHISEDSSSPERTVPQDSSVIATLVDQATNNNVNDLEVSESSCVEEKPQEVQTSRNVENINVENPDFKAVGSSTADKNERTSVAETVRKCWPNRLAKEQISKRLEGNQYLFVPPNRYIFHGAEVYSDSEDDVLSSSSCGSNSDSGTCQSPSLEEPLEDESEIEEFYNGLEDDTERPECAGGSGFGADGGDQEVVNEAIATRQELTDVNYPSDKS
modifications: left off: His tag, end not stated, kept
For B1, in series [4], the “co-immunoprecipitation with Flag-p65” value is “readily co-immunoprecipitated with Flag-p65”. In series [3], the “binding to Ac-H4 peptide” value is “Ac-H4 peptide bound to full-length Sirt1”.

B2: AROS: Active Regulator of Sirt1 (protein, UniProt Q86WX3 1-136, looked up)
Active regulator of SIRT1: MSAALLRRGLELLAASEAPRDPPGQAKPRGAPVKRPRKTKAIQAQKLRNSAKGKVPKSALDEYRKRECRDHLRVNLKFLTRTRSTVAESVSQQILRQNRGRKACDRPVAKTKKKKAEGTVFTEEDFQKFQQEYFGS
Turning to B2, the “effect on Sirt1 activity” value in series [2] (binds to N-terminal domain of Sirt1, ref Kim et al.) is “activates its activity”.

B3: Core-ESA: ESA region attached to the deacetylase core (protein)
chain: LMIGTDPRTILKDLLPETIPPPELDDMTLWQIVINILSEPPKRKKRKDINTIEDAVKLLQECKKIIVLTGAGVSVSCGIPDFRSRDGIYARLAVDFPDLPDPQAMFDIEYFRKDPRPFFKFAKEIYPGQFQPSLCHKFIALSDKEGKLLRNYTQNIDTLEQVAGIQRILQCHGSFATASCLICKYKVDCEAVRGDIFNQVVPRCPRCPADEPLAIMKPEIVFFGENLPEQFHRAMKYDKDEVDLLIVIGSSLKVRPVALIPSSIPHEVPQILINREPLPHLHFDVELLGDCDVIINELCHRLGGEYAKLCCNPVKLSEITEKPPRPQQYLFVPPNRYIFHGAEVYSDSEDDV
modifications: left off: His tag, end not stated, kept
Turning to B3, in series [5], the “deacetylase activity against Ac-p53” value is listed as “restored deacetylase activity”. In addition, the “binding to GST-Ac-p53” value in series [6] is given as “increases the deacetylase core-Ac-p53 interaction”. In addition, the “binding to Ac-H4 peptide” value in series [3] was “increases the deacetylase core-Ac-H4 interaction”.

B4: Core-GPDR: GPDR-mutated ESA region attached to the Core (protein)
chain: LMIGTDPRTILKDLLPETIPPPELDDMTLWQIVINILSEPPKRKKRKDINTIEDAVKLLQECKKIIVLTGAGVSVSCGIPDFRSRDGIYARLAVDFPDLPDPQAMFDIEYFRKDPRPFFKFAKEIYPGQFQPSLCHKFIALSDKEGKLLRNYTQNIDTLEQVAGIQRILQCHGSFATASCLICKYKVDCEAVRGDIFNQVVPRCPRCPADEPLAIMKPEIVFFGENLPEQFHRAMKYDKDEVDLLIVIGSSLKVRPVALIPSSIPHEVPQILINREPLPHLHFDVELLGDCDVIINELCHRLGGEYAKLCCNPVKLSEITEKPPRPQQYLFVPPNRYIFHPAEVYSRSEDDV
For B4, in series [3], the “binding to Ac-H4 peptide” value is “interacted poorly with the Ac-H4 peptide”.

B5: deacetylase core: a.a. 184-510 of Sirt1 (protein)
chain: LMIGTDPRTILKDLLPETIPPPELDDMTLWQIVINILSEPPKRKKRKDINTIEDAVKLLQECKKIIVLTGAGVSVSCGIPDFRSRDGIYARLAVDFPDLPDPQAMFDIEYFRKDPRPFFKFAKEIYPGQFQPSLCHKFIALSDKEGKLLRNYTQNIDTLEQVAGIQRILQCHGSFATASCLICKYKVDCEAVRGDIFNQVVPRCPRCPADEPLAIMKPEIVFFGENLPEQFHRAMKYDKDEVDLLIVIGSSLKVRPVALIPSSIPHEVPQILINREPLPHLHFDVELLGDCDVIINELCHRLGGEYAKLCCNPVKLSEITEKPPRPQ
modifications: left off: His tag, end not stated, kept
B5: the “deacetylase activity against Ac-p53” value in series [5] was “no catalytic activity”.

As for QYLFVPPNRYIFHGAEVYSDSEDDV (peptide, UniProt Q923E4 631-655, looked up, also: biotin-tagged, position not given here) [ESA peptide (biotin-tagged peptide of the region essential for Sirt1 activity, a.a. 631-655)], the binding result in series [7] and in series [8] was “binds” throughout.
